Reference: ChEMBL document CHEMBL3228031, “Prodrugs of 9-(beta-D-arabinofuranosyl)adenine 2. Synthesis and evaluation of a number of 2',3'- and 3',5'-di-O-acyl derivatives” (J Med Chem, 1979)
Values after ≈ are worked out from the molar mass of the structure shown. Blank lines part the entries; values can stand above or below the compound they belong to. Active and inactive are the calls of the source. The calls are words filed in the database; no cut-off is given here.

Key:
[1] = system: Human alphaherpesvirus 1; assay: Antiviral activity against Herpes simplex virus 1 assessed as plaque reduction at 5.47 x 10^-5 M by cell-based assay relative to vidarabine; assay type: functional
In short: (§1)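 HSV-1 plaque-reduction assay by the Hsiung–Melnick procedure. Challenge was 125-300 plaque-forming units. An ara-A control was run alongside each sample at the same molar concentration with an identical virus challenge. Data were confirmed by duplicate assay (±10%).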

[2] = molecular target: T1, Adenosine deaminase (Bos taurus, UniProt P56658); assay: Activity of calf mucosal adenosine deaminase assessed as enzyme-mediated drug metabolism by liquid chromatographic analysis; assay type: ADME; settings: cattle
T1 sequence (P56658 whole entry): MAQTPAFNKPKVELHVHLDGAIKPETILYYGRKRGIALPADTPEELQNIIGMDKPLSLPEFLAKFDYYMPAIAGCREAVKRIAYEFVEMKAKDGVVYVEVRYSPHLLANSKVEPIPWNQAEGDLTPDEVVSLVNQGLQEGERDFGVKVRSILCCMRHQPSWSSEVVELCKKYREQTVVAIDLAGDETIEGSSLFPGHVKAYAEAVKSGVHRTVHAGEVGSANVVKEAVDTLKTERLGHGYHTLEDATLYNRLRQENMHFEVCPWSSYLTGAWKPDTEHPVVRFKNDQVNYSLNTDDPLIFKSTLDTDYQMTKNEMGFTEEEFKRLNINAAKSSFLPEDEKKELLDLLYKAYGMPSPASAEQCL
In short: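 Drug exposed to the deaminase, with enzyme level also raised 10- and 100-fold. Reaction mixtures analysed by reverse-phase C18 LC (aqueous acetonitrile eluent, 254-nm UV detection) for unchanged substrate.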

[3] = Aqueous solubility of the compound at pH 7; assay type: physicochemical
[4] = system: Human alphaherpesvirus 1; assay: Antiviral activity against Herpes simplex virus 1 assessed as plaque reduction at 0.18 x 10^-5 M by cell-based assay relative to vidarabine; assay type: functional; in short: as §1
[5] = system: Human alphaherpesvirus 1; assay: Antiviral activity against Herpes simplex virus 1 assessed as plaque reduction at 0.18 x 10^-5 M by cell-based assay relative to control; assay type: functional; in short: as §1
[6] = system: Human alphaherpesvirus 1; assay: Antiviral activity against Herpes simplex virus 1 assessed as plaque reduction at 1.76 x 10^-5 M by cell-based assay relative to vidarabine; assay type: functional; in short: as §1
[7] = system: Human alphaherpesvirus 1; assay: Antiviral activity against Herpes simplex virus 1 assessed as plaque reduction at 1.83 x 10^-5 M by cell-based assay relative to control; assay type: functional; in short: as §1
[8] = system: Human alphaherpesvirus 2; assay: Antiviral activity against Herpes simplex virus 2 Magill infected in guinea pig assessed as prevention of inflammation at 3% compound concentration treated intravaginally bid for 4 days measured on day 16 post-infection; assay type: functional, organism-based
In short: (§2)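 Animals were infected intravaginally with 1 × 10^2.82 PFU in 0.1 mL. Drug ointments were given intravaginally starting 4 h postinfection, then twice daily for 4 days, filling the vagina. Clinical signs were scored as animals positive/infected. Cure meant no symptoms, or symptoms healed by day 16 postinfection; it was reported as cured/infected.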

[9] = system: Human alphaherpesvirus 2; assay: Antiviral activity against Herpes simplex virus 2 Magill infected in guinea pig assessed as prevention of paralysis at 3% compound concentration treated intravaginally bid for 4 days measured on day 16 post-infection; assay type: functional, organism-based; in short: as §2
[10] = species on record: Cavia porcellus; assay: Toxicity in albino guinea pig assessed as development of erythema at 3% compound concentration treated intravaginally bid for 4 days; assay type: organism-based; settings: in vivo, other, 96 h
In short: (§3)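 Uninfected control animals received drug ointment intravaginally (topical), twice daily for 4 days, in an amount enough to fill the vagina.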

[11] = species on record: Cavia porcellus; assay: Toxicity in albino guinea pig assessed as death at 3% compound concentration treated intravaginally bid for 4 days; assay type: organism-based; settings: in vivo, other, 96 h; in short: as §3
[12] = system: Human alphaherpesvirus 2; assay: Antiviral activity against Herpes simplex virus 2 Magill infected in guinea pig assessed as prevention of death at 3% compound concentration treated intravaginally bid for 4 days measured on day 16 post-infection; assay type: functional, organism-based; in short: as §2
[13] = system: Human alphaherpesvirus 2; assay: Antiviral activity against Herpes simplex virus 2 Magill infected in guinea pig assessed as prevention of vesiculation of labia and vulva at 3% compound concentration treated intravaginally bid for 4 days measured on day 16 post-infection; assay type: functional, organism-based; in short: as §2
[14] = system: Human alphaherpesvirus 2; assay: Antiviral activity against Herpes simplex virus 2 Magill infected in guinea pig assessed as prevention of vulvo-vaginal swelling at 3% compound concentration treated intravaginally bid for 4 days measured on day 16 post-infection; assay type: functional, organism-based; in short: as §2
[15] = system: Human alphaherpesvirus 1; assay: Antiviral activity against Herpes simplex virus 1 assessed as plaque reduction at 1.83 x 10^-5 M by cell-based assay relative to vidarabine; assay type: functional; settings: Human alphaherpesvirus 1, read-out: INH; in short: as §1
[16] = system: Human alphaherpesvirus 2; assay: Antiviral activity against Herpes simplex virus 2 Magill infected in guinea pig assessed as prevention of vaginal discharge at 3% compound concentration treated intravaginally bid for 4 days measured on day 16 post-infection; assay type: functional, organism-based; in short: as §2
[17] = system: Human alphaherpesvirus 1; assay: Antiviral activity against Herpes simplex virus 1 assessed as plaque reduction at 1.71 x 10^-5 M by cell-based assay relative to vidarabine; assay type: functional; in short: as §1
[18] = system: Human alphaherpesvirus 1; assay: Antiviral activity against Herpes simplex virus 1 assessed as plaque reduction at 0.17 x 10^-5 M by cell-based assay relative to control; assay type: functional; in short: as §1
[19] = system: Human alphaherpesvirus 1; assay: Antiviral activity against Herpes simplex virus 1 assessed as plaque reduction at 0.17 x 10^-5 M by cell-based assay relative to vidarabine; assay type: functional; in short: as §1
[20] = system: Human alphaherpesvirus 2; assay: Antiviral activity against Herpes simplex virus 2 Magill infected in guinea pig assessed as prevention of vaginal discharge at 10% compound concentration treated intravaginally bid for 4 days measured on day 16 post-infection; assay type: functional, organism-based; in short: as §2
[21] = system: Human alphaherpesvirus 2; assay: Antiviral activity against Herpes simplex virus 2 Magill infected in guinea pig assessed as cured animal at 10% compound concentration treated intravaginally bid for 4 days measured on day 16 post-infection; assay type: functional, organism-based; in short: as §2
[22] = system: Human alphaherpesvirus 2; assay: Antiviral activity against Herpes simplex virus 2 Magill infected in guinea pig assessed as prevention of inflammation at 10% compound concentration treated intravaginally bid for 4 days measured on day 16 post-infection; assay type: functional, organism-based; in short: as §2
[23] = system: Human alphaherpesvirus 2; assay: Antiviral activity against Herpes simplex virus 2 Magill infected in guinea pig assessed as prevention of vesiculation of labia and vulva at 10% compound concentration treated intravaginally bid for 4 days measured on day 16 post-infection; assay type: functional, organism-based; in short: as §2
[24] = system: Human alphaherpesvirus 2; assay: Antiviral activity against Herpes simplex virus 2 Magill infected in guinea pig assessed as prevention of death at 10% compound concentration treated intravaginally bid for 4 days measured on day 16 post-infection; assay type: functional, organism-based; in short: as §2
[25] = system: Human alphaherpesvirus 2; assay: Antiviral activity against Herpes simplex virus 2 Magill infected in guinea pig assessed as prevention of paralysis at 10% compound concentration treated intravaginally bid for 4 days measured on day 16 post-infection; assay type: functional, organism-based; in short: as §2
[26] = system: Human alphaherpesvirus 1; assay: Antiviral activity against Herpes simplex virus 1 assessed as plaque reduction at 0.54 x 10^-5 M by cell-based assay relative to vidarabine; assay type: functional; in short: as §1
[27] = system: Human alphaherpesvirus 1; assay: Antiviral activity against Herpes simplex virus 1 assessed as plaque reduction at 1.75 x 10^-5 M by cell-based assay relative to control; assay type: functional; in short: as §1
[28] = system: Human alphaherpesvirus 1; assay: Antiviral activity against Herpes simplex virus 1 assessed as plaque reduction at 1.75 x 10^-5 M by cell-based assay relative to vidarabine; assay type: functional; in short: as §1
[29] = system: Human alphaherpesvirus 1; assay: Antiviral activity against Herpes simplex virus 1 assessed as plaque reduction at 1.67 x 10^-5 M by cell-based assay relative to vidarabine; assay type: functional; in short: as §1
[30] = system: Human alphaherpesvirus 1; assay: Antiviral activity against Herpes simplex virus 1 assessed as plaque reduction at 1.67 x 10^-5 M by cell-based assay relative to control; assay type: functional; in short: as §1

Structure (SMILES): CCC(=O)O[C@H]1[C@H](OC(=O)CC)[C@@H](CO)O[C@H]1n1cnc2c(N)ncnc21
inhibition at 1.8 µM [4]: 60%
inhibition at 18.3 µM [7]: 15%
Activity [8]: Active
Activity [9]: Active
Activity [10]: Toxic
Activity [11]: Toxic
Activity [12]: Active
Activity [13]: Active
Activity [14]: Active
inhibition at 18.3 µM [15]: 90%
Activity [16]: Active
Stability [2]: Stable
solubility ([3]; aqueous, read-out: solubility): 4500 µg/mL (≈ 11.9 mM)

Structure (SMILES): CC(=O)O[C@H]1[C@H](O)[C@@H](CO)O[C@H]1n1cnc2c(N)ncnc21
inhibition at 17.1 µM [17]: 90%
inhibition at 1.7 µM [18]: 0%
inhibition at 1.7 µM [19]: 60%
Stability [2]: Stable
solubility ([3]; buffer): soluble

Structure (SMILES): Nc1ncnc2c1ncn2[C@@H]1O[C@H](COP(=O)(O)O)[C@@H](O)[C@@H]1O
Activity [20]: Active
Activity [21]: Active
Activity [22]: Active
Activity [23]: Active
Activity [24]: Active
Activity [25]: Active

Structure (SMILES): CC(C)(C)C(=O)OC[C@H]1O[C@@H](n2cnc3c(N)ncnc32)[C@@H](O)[C@@H]1OC(=O)C(C)(C)C
inhibition at 16.7 µM [29]: 100%
inhibition at 16.7 µM [30]: 0%
Stability [2]: Stable
solubility ([3]; aqueous, read-out: solubility): < 10 µg/mL

Second part, led by results:

Stability [2]: Stable
solubility ([3]; aqueous, read-out: solubility): < 10 µg/mL
Structure (SMILES): Nc1ncnc2c1ncn2[C@@H]1O[C@H](CO)[C@@H](OC(=O)c2ccccc2)[C@@H]1OC(=O)c1ccccc1
inhibition at 54.7 µM [1]: 100%

Stability [2]: Stable
solubility ([3]; aqueous, read-out: solubility): 2300 µg/mL (≈ 6.06 mM)
Structure (SMILES): CCC(=O)OC[C@H]1O[C@@H](n2cnc3c(N)ncnc32)[C@@H](O)[C@@H]1OC(=O)CC
inhibition at 1.8 µM [4]: 23%
inhibition at 1.8 µM [5]: 0%
inhibition at 17.6 µM [6]: 76%

Stability [2]: Stable
solubility ([3]; aqueous, read-out: solubility): 4700 µg/mL (≈ 13.4 mM)
Structure (SMILES): CC(=O)OC[C@H]1O[C@@H](n2cnc3c(N)ncnc32)[C@@H](O)[C@@H]1OC(C)=O
inhibition at 5.4 µM [26]: 79%
inhibition at 17.5 µM [27]: 81%
inhibition at 17.5 µM [28]: 87%
